Shown is part of a subset that was picked to be rich in hits.
p-CIP stab down: compounds decreasing mouse p/CIP protein stability. 290,000 tested, 0.01% active. decrease of EGFP signal, % at 10 µM. AID 1984. F442A p/CIP-EGFP cells, EGFP fluorescence, 16 h. Q05BA5;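 active = EGFP signal decrease of at least 30% at 10 µM or well 3 SD below plate mean, unless failing retest; inactive = the rest, including hits failing retest or dose response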
Cl transport mod: KCC2 (human) Cl- transport modulation. 190,000 tested, 2.2% active. B-score of Tl+ flux slope (higher = more flux/activation; lower = inhibition) at 10 µM. KCC2 cells, thallium flux FluoZin-2 fluorescence. Q9H2X9;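 active = thallium flux slope and its plate-corrected score both differing from the plate sample mean at a set confidence after two filtering rounds, in either direction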;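 also: slope of fluorescence scaled to starting intensity during 10 to 20 s after thallium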
ABCB6 inh 2: blocks the human ABCB6 transporter | Q9NP58 | K562-ABCB6 porphyrin accumulation, flow cytometry, 1 h; active compounds read low | fluorescence ratio to DMSO, % at 10 µM | 360,000 tested, 0.19% active | AID 602162;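 active = fluorescence ratio to DMSO below 75%, the collection mean minus 3 SD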;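 also: signal is porphyrin accumulated inside mitochondria; 100% equals median channel fluorescence of DMSO control wells; lower ratio means ABCB6 inhibition with less porphyrin fluorescence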
Dynein cargo inh: dynein cargo transport inhibition. 3617.4 mouse cells, GR-EGFP nuclear translocation imaging; test concentration mostly 20 µM; stimulated with dexamethasone, 1 µM; active compounds read low. z-score, hits read low. 220,000 tested, 0.47% active. AID 1381;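 active = plate z-score of nuclear minus cytoplasmic receptor signal below a set negative limit, without overly bright fluorescence or cell loss, cut at about -3.5 in these data, passing the limit was not always enough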;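 also: z-score of nuclear minus cytoplasmic ring GR-EGFP intensity difference per well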
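Buffer or medium: tet-free, stripped-serum medium; reagent: dexamethasone at 1.0 µM final, 30 min; incubation: 48 h induction, 1 h compound, 30 min dex at 37 °C; measured by: formaldehyde fixation, Hoechst nuclear stain, 10x automated fluorescence imaging; read-out: nuclear-to-cytoplasmic GR-EGFP distribution per well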
V-ATPase pHluor: alters yeast V-ATPase proton transport | 350,000 tested, 0.37% active | AID 504577 | response, % at 10 µM | S. cerevisiae, pHLuorin cytosolic pH fluorescence; in the data active = response mostly above about 7.3%, no sharp cut-off; inactive = mostly below about 5.4%; also: actives read high
* hit, by the source's call.

Cc1ccc(S(=O)(=O)NCCNS(=O)(=O)c2ccc(C)cc2)cc1 was read as p-CIP stab down -8, ABCB6 inh 2 313 and V-ATPase pHluor 338*.
Nc1ncnc(N)c1NC(=O)c1cc(Cl)c(OCc2ccccc2)c(Cl)c1 was read as ABCB6 inh 2 99 and V-ATPase pHluor -2.
O=C1c2ccccc2C(=O)C1Cc1cccc2ccccc12 was read as p-CIP stab down 7, Cl transport mod 0.37, ABCB6 inh 2 104, Dynein cargo inh -0.059 and V-ATPase pHluor 289*.
CCn1c(=S)[nH]c2scc(-c3cccs3)c2c1=O was read as p-CIP stab down -11, Cl transport mod 60*, ABCB6 inh 2 91, Dynein cargo inh 1.8 and V-ATPase pHluor -2.
CCN(CC)C(=S)SCC(=O)Nc1nc(=O)c2ccccc2s1 was read as p-CIP stab down 2, Cl transport mod 16*, ABCB6 inh 2 105, Dynein cargo inh 2.2 and V-ATPase pHluor -4.
COCCN1C(=O)/C(=C/c2ccc(N3CCCC3)cc2C)SC1=S was read as p-CIP stab down -558, Cl transport mod -5.4*, ABCB6 inh 2 inactive, Dynein cargo inh -2.1 and V-ATPase pHluor -1.
For COc1ccccc1C(=O)Nc1ccc(S(=O)(=O)N2CCCCC2)cc1 the results were p-CIP stab down 9, ABCB6 inh 2 101 and V-ATPase pHluor 0.
`COc1ccc(/C=C\C(=O)NCC(=O)N/N=C/c2ccc(O)cc2O)cc1` gave p-CIP stab down -18, Cl transport mod 0.91, ABCB6 inh 2 95, Dynein cargo inh 0.69 and V-ATPase pHluor 1.
Screening c1cncc(CNc2ncnc3sc4c(c23)CCC4)c1 returned p-CIP stab down 2, Cl transport mod -0.46, ABCB6 inh 2 102, Dynein cargo inh -1 and V-ATPase pHluor -2.
Screening O=C(Nc1nnc(-c2ccc(F)cc2)o1)c1cc(Cl)sc1Cl returned p-CIP stab down -9, Cl transport mod 54*, ABCB6 inh 2 100, Dynein cargo inh -0.87 and V-ATPase pHluor 2.
`Cc1cc(C)c2[nH]c(=S)cc(C)c2c1` gave p-CIP stab down -5, Cl transport mod 31*, ABCB6 inh 2 93, Dynein cargo inh 1.5 and V-ATPase pHluor -2.
Screening CCCC1=C(C(=O)OCC)C(c2ccc(OC)c(C)c2OC)C(C#N)=C(N)O1 (stereo not drawn) returned p-CIP stab down -8, Cl transport mod -1.4, ABCB6 inh 2 101, Dynein cargo inh 0.47 and V-ATPase pHluor 2.
C/C(N)=C(/C#N)C(=O)CSc1nn(-c2ccc(Cl)cc2)c(=S)s1 was read as p-CIP stab down -1, Cl transport mod -0.72, ABCB6 inh 2 99, Dynein cargo inh -0.3 and V-ATPase pHluor -1.
`CCCCN1CC(C)(C)Oc2cccc(F)c2S1(=O)=O` gave ABCB6 inh 2 99 and V-ATPase pHluor 1.
For C/C(=N\NC(=O)c1ccccc1)c1ccc(N2CCOCC2)cc1 the results were p-CIP stab down -6, Cl transport mod 0.0085, ABCB6 inh 2 89, Dynein cargo inh -3.6* and V-ATPase pHluor 2.
`COc1ccc(C(=O)CN2C(=O)c3ccccc3C2=O)c(OC)c1C` gave p-CIP stab down -10, Cl transport mod -0.51, ABCB6 inh 2 94, Dynein cargo inh 1.5 and V-ATPase pHluor 19*.
Screening O=C(COc1ccc(Cl)cc1Cl)NC(=S)N1CCCc2ccccc21 returned p-CIP stab down -12, Cl transport mod 21*, ABCB6 inh 2 103, Dynein cargo inh 0.0068 and V-ATPase pHluor 1.
O=C(CCl)N1CCCC1c1ccc2c(c1)OCCO2 (stereo not drawn) was read as p-CIP stab down -3, ABCB6 inh 2 99 and V-ATPase pHluor 0.
CC(=O)Nc1ccc(SCCN2CC[C@@H](C(C)(C)C)CCC2=O)cc1 was read as ABCB6 inh 2 96 and V-ATPase pHluor 0.
For O=C(Nc1ccc(N2CCCCC2)c(Cl)c1)c1ccc(N2CCOCC2)c([N+](=O)[O-])c1 the results were p-CIP stab down -2, ABCB6 inh 2 99, Dynein cargo inh -0.28 and V-ATPase pHluor 2.
`CC(C)c1nc2sc3c(=S)nc[nH]c3c2c2c1CCC2` gave p-CIP stab down -2, Cl transport mod 159*, ABCB6 inh 2 97, Dynein cargo inh -0.16 and V-ATPase pHluor -6.
For O=S(=O)(c1cnc(Cl)c(Cl)c1)N1CCc2ccccc21 the results were p-CIP stab down -11, Cl transport mod -0.4, ABCB6 inh 2 100, Dynein cargo inh -4.3* and V-ATPase pHluor 2.
`Cn1c(=O)c2c(SCC(=O)N3CCCc4ccccc43)nc(C3CC3)nc2n(C)c1=O` gave p-CIP stab down -7, Cl transport mod -1.1, ABCB6 inh 2 89, Dynein cargo inh 0.0033 and V-ATPase pHluor -4.
`CCc1ccc(C(=O)NNC(=O)CCC2CCCCC2)cc1` gave p-CIP stab down 8, ABCB6 inh 2 85 and V-ATPase pHluor 0.
Screening CC(=O)N(c1ccccc1C)C1CCCC1 returned p-CIP stab down 10, Cl transport mod 0.029, ABCB6 inh 2 105, Dynein cargo inh -0.87 and V-ATPase pHluor 5.
Screening O=C(/C=C/NNC(=O)c1ccccc1)c1ccc(Br)cc1 returned p-CIP stab down -4, Cl transport mod 8.8*, ABCB6 inh 2 96, Dynein cargo inh -3 and V-ATPase pHluor 0.
CC1(C)CC(=O)C/C(=N/NC(=O)c2ccc(-c3ccccc3)cc2)C1 was read as p-CIP stab down -26, Cl transport mod -4.7*, ABCB6 inh 2 113, Dynein cargo inh -0.66 and V-ATPase pHluor 3.
For CC1CCCC/C1=N\NC(=S)Nc1cccnc1 (stereo not drawn) the results were p-CIP stab down 5, Cl transport mod 1.8, ABCB6 inh 2 104, Dynein cargo inh 0.039 and V-ATPase pHluor -1.
Screening Clc1ccccc1-c1nnc2sc(-c3ccc4c(c3)OCO4)nn12 returned p-CIP stab down 5, Cl transport mod -2.1, ABCB6 inh 2 100, Dynein cargo inh 0.15 and V-ATPase pHluor 16*.
For Nc1nc(=O)n(C2OC(CO)C(O)C2O)cc1F (stereo not drawn) the results were ABCB6 inh 2 99.
`CC(C)n1c(CN2CCN(C(=O)c3ccco3)CC2)nc2c1c(=O)n(C)c(=O)n2C` gave p-CIP stab down -3, ABCB6 inh 2 96 and V-ATPase pHluor 0.
`CCc1ccc2oc(-c3ccc(OC)cc3)cc(=Nc3cccc(C(=O)O)c3)c2c1` gave p-CIP stab down 9, Cl transport mod -7.2*, ABCB6 inh 2 99, Dynein cargo inh -0.38 and V-ATPase pHluor 1.
`COc1ccc(-c2nnc(NC(=O)c3ccc(S(=O)(=O)N4COCC4(C)C)cc3)o2)cc1` gave p-CIP stab down -13, Cl transport mod 8.2*, ABCB6 inh 2 93, Dynein cargo inh -0.3 and V-ATPase pHluor 7.

High-throughput results: PubChem BioAssay, several laboratories
